Entries after “also recorded” stand apart in the source; their conditions may differ. Read-outs that look alike come from different tables or passages of the source.

Assay [1] concerns HIV-1NL4–3. The experiment in a line: HIV-1/NL4–3 replication inhibition assay in MT-4 lymphocytes. Format: cell-based. Particulars: for activity compared with 4 (EC50 0.019 μM): HIV-1NL4–3 infected MT-4 cell lines. In short, it runs like this: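 MT-4 cells infected with HIV-1 NL4-3 at MOI 0.01 in the presence of test compound. Culture supernatants were harvested on day 4 post-infection, and p24 antigen was measured by capture ELISA. IC50 was taken as the concentration that inhibits NL4-3 replication by 50%.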

The test system of assay [2] is HIV-1NL4–3. Particulars: cited from earlier work.
Assay [3] relates to NL4–3/V370A. Particulars: most prevalent bevirimat-resistant polymorphism; cited from earlier work.
Where [4] appears, read: Human immunodeficiency virus 1, Lymphocyte, read-out: PIC50 (experimental).
Setting [5] is: Human immunodeficiency virus 1, MT4, 96 h.

As for `C=C(C)[C@@H]1CC[C@]2(C(=O)O)CC[C@]3(C)[C@H](CC[C@@H]4[C@@]5(C)CC[C@H](OC(=O)CC(C)(C)C(=O)O)C(C)(C)[C@@H]5CC[C@]43C)[C@@H]12` [Compound 3, 3-O-(3′,3′-dimethylsuccinyl)betulinic acid, reference compound], the figures for the IC50 in assay [1] (setting [4]) and in assay [1] (setting [5]) were 64.6 nM and 65 ± 1.9 nM, respectively.

As to `C=C(C)[C@@H]1CC[C@]2(C(=O)N3CCN(C(=O)/C=C/c4ccc5c(c4)OCO5)CC3)CC[C@]3(C)[C@H](CC[C@@H]4[C@@]5(C)CC[C@H](OC(=O)CC(C)(C)C(=O)O)C(C)(C)[C@@H]5CC[C@]43C)[C@@H]12` [Compound 4], the IC50 in assay [1] (setting [4]) was 19.1 nM; in assay [1] (setting [5]), 19 ± 5.4 nM. The “activity increase compared with 3 against NL4–3” value in assay [2] is “three-fold”. Besides, the “activity increase compared with 3 against NL4–3/V370A” value in assay [3] is listed as 51 fold. In the case of `C=C(C)[C@@H]1CC[C@]2(C(=O)N3CCN(C(=O)/C=C/c4ccc(OC)c(OC)c4)CC3)CC[C@]3(C)[C@H](CC[C@@H]4[C@@]5(C)CC[C@H](OC(=O)CC(C)(C)C(=O)O)C(C)(C)[C@@H]5CC[C@]43C)[C@@H]12` [Compound 9b], the IC50 was 28.8 nM in assay [1] (setting [4]) and 29 ± 9.3 nM in assay [1] (setting [5]). Regarding `C=C(C)[C@@H]1CC[C@]2(C(=O)N3CCN(C(=O)/C=C/c4ccc(N(C)C)cc4)CC3)CC[C@]3(C)[C@H](CC[C@@H]4[C@@]5(C)CC[C@H](OC(=O)CC(C)(C)C(=O)O)C(C)(C)[C@@H]5CC[C@]43C)[C@@H]12` [Compound 9i, (E)-4-(28-(4-(3-(4-(dimethylamino)phenyl)acryloyl)piperazine-1-carbonyl)lup-20(29)-en-3β-oxy)-2,2-dimethyl-4-oxobutanoic acid], the “activity compared with 4 (EC50 0.019 μM)” value in assay [1] is on record as “improved or comparable activity; also recorded: improved or similar activity”. With `C=C(C)[C@@H]1CC[C@]2(C(=O)N3CCN(C(=O)/C=C/c4ccc(OCOC)c(OCOC)c4)CC3)CC[C@]3(C)[C@H](CC[C@@H]4[C@@]5(C)CC[C@H](OC(=O)CC(C)(C)C(=O)O)C(C)(C)[C@@H]5CC[C@]43C)[C@@H]12` [Compound 9r], the results for the IC50 in assay [1] (setting [4]) and in assay [1] (setting [5]) were 50.1 nM and 50 ± 21 nM, respectively.

For `C=C(C)[C@@H]1CC[C@]2(C(=O)N3CCN(C(=O)/C=C/c4ccc(OCOC)c(OC)c4)CC3)CC[C@]3(C)[C@H](CC[C@@H]4[C@@]5(C)CC[C@H](OC(=O)CC(C)(C)C(=O)O)C(C)(C)[C@@H]5CC[C@]43C)[C@@H]12` [Compound 9t, (E)-4-(28-(4-(3-(3-methoxy-4-(methoxymethoxy)phenyl)acryloyl)piperazine-1-carbonyl)lup-20(29)-en-3β-oxy)-2,2-dimethyl-4-oxobutanoic acid], the “activity compared with 4 (EC50 0.019 μM)” value in assay [1] was “improved or comparable activity; also recorded: improved or similar activity”. Consider `C=C(C)[C@@H]1CC[C@]2(C(=O)N3CCN(C(=O)/C=C/c4ccc(O)c(O)c4)CC3)CC[C@]3(C)[C@H](CC[C@@H]4[C@@]5(C)CC[C@H](OC(=O)CC(C)(C)C(=O)O)C(C)(C)[C@@H]5CC[C@]43C)[C@@H]12` [Compound 10a], for which the figures for the IC50 in assay [1] (setting [4]) and in assay [1] (setting [5]) were 28.2 nM and 28 ± 9.8 nM, respectively. `C=C(C)[C@@H]1CC[C@]2(C(=O)N3CCN(C(=O)/C=C/c4ccc(O)c(OC)c4)CC3)CC[C@]3(C)[C@H](CC[C@@H]4[C@@]5(C)CC[C@H](OC(=O)CC(C)(C)C(=O)O)C(C)(C)[C@@H]5CC[C@]43C)[C@@H]12` [Compound 10c, (E)-4-(28-(4-(3-(4-hydroxy-3-methoxyphenyl)acryloyl)piperazine-1-carbonyl)lup-20(29)-en-3β-oxy)-2,2-dimethyl-4-oxobutanoic acid]: in assay [1], the “activity compared with 4 (EC50 0.019 μM)” value is “improved or comparable activity; also recorded: improved or similar activity”. As to `C=C(C)[C@@H]1CC[C@]2(C(=O)N3CCN(C(=O)CCc4ccc5c(c4)OCO5)CC3)CC[C@]3(C)[C@H](CC[C@@H]4[C@@]5(C)CC[C@H](OC(=O)CC(C)(C)C(=O)O)C(C)(C)[C@@H]5CC[C@]43C)[C@@H]12` [Compound 13m, 4-(28-(4-(3-(Benzo[d] [1,3]dioxol-5-yl)propanoyl)piperazine-1-carbonyl)lup-20(29)-en-3b-oxy)-2,2-dimethyl-4-oxobutanoic acid], in assay [1], the “activity compared with 4 (EC50 0.019 μM)” value is given as “improved or comparable activity; also recorded: improved or similar activity”. Consider `C=C(C)[C@@H]1CC[C@]2(C(=O)OCCCOC(=O)/C=C/c3ccc(OC)cc3)CC[C@]3(C)[C@H](CC[C@@H]4[C@@]5(C)CC[C@H](OC(=O)CC(C)(C)C(=O)O)C(C)(C)[C@@H]5CC[C@]43C)[C@@H]12` [Compound 20a], for which the “fold less potent than 9e” value in assay [1] (compared with piperazine-linked 9e) was determined as 11 fold. Compound `C=C(C)[C@@H]1CC[C@]2(C(=O)N3CCN(CCCCC(=O)N4CCN(C(=O)/C=C/c5ccc6c(c5)OCO6)CC4)CC3)CC[C@]3(C)[C@H](CC[C@@H]4[C@@]5(C)CC[C@H](OC(=O)CC(C)(C)C(=O)O)C(C)(C)[C@@H]5CC[C@]43C)[C@@H]12` [Compound 31] had an IC50 in assay [1] (setting [5]) of 12 ± 4.1 nM. `C=C(C)[C@@H]1CC[C@]2(C(=O)N3CCN(CCCCC(=O)N4CCN(c5cc(NCc6ccccc6)ncn5)CC4)CC3)CC[C@]3(C)[C@H](CC[C@@H]4[C@@]5(C)CC[C@H](OC(=O)CC(C)(C)C(=O)O)C(C)(C)[C@@H]5CC[C@]43C)[C@@H]12` [Compound 32, 4-(28-(4-(5-(4-(6-(Benzylamino)pyrimidin-4-yl)piperazin-1-yl)-5-oxopentyl)piperazine-1-carbonyl)lup-20(29)-en-3β-oxy)-2,2-dimethyl-4-oxobutanoic acid]: the “activity compared with 4 (EC50 0.019 μM)” value in assay [1] was “improved or comparable activity; also recorded: improved or similar activity”.

(Values after article PMC8176629 (European journal of medicinal chemistry, 2021).)
